In data set [1] the test system is Plasmodium falciparum. Nature of the data set: Antiplasmodial activity against chloroquine-sensitive Plasmodium falciparum NF54 infected in human erythrocytes after 48 hrs by [3H]-hypoxanthine incorporation assay. The format is functional, organism-based. In short, it runs like this:
(§1)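 Modified [3H]-hypoxanthine incorporation assay against P. falciparum NF54 (sensitive) and K1 (multidrug-resistant). Values are means of ≥2 or ≥3 independent experiments. The resistance index is the K1 IC50 divided by the NF54 IC50.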

The next data set relates to CHO. The data set can be described thus: Cytotoxicity against CHO cells by MTT assay. In kind it is cell-based. To be noted: Cricetulus griseus. Summed up:
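CHO cells, MTT assay. Stocks 20 mg/mL in DMSO, diluted in complete medium; undissolved samples tested as suspensions. Emetine served as reference (10-fold dilutions, 6 concentrations, lowest 0.001 µg/mL). IC50 derived from full dose–response curves by non-linear fitting.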

Data set [2] has as its system Plasmodium falciparum. The data set can be described thus: Antiplasmodial activity against multidrug-resistant Plasmodium falciparum K1 infected in human erythrocytes after 48 hrs by [3H]-hypoxanthine incorporation assay. In kind it is functional, organism-based. In short, it runs like this: as §1
Data set [3] is described as follows: Selectivity index, ratio of IC50 for CHO cells to IC50 for chloroquine-sensitive Plasmodium falciparum NF54. In kind it is toxicity, cell-based. To be noted: hamster, read-out: Ratio IC50.
A short description of data set [4]: Lipophilicity, log P of the compound. To be noted: octanol/water. In kind it is physicochemical.
Data set [5] is described as follows: Inhibition of beta haematin formation after 5 to 6 hrs by pyridine-ferrichrome method. The format is physicochemical. Summed up: (§2)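 Modified β-haematin inhibition assay. Compounds from DMSO stocks, 0–1000 µM final, in duplicate. NP-40 added (30.55 µM). Haematin suspension added to give 0.5 M acetate pH 4.8 and 100 µM haematin, then incubated 5–6 h at 37 °C. Free haeme detected with pyridine/H2O/acetone/0.2 M HEPES pH 7.4 reagent (final pyridine ~5% v/v) plus acetone, and absorbance read.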

The test system of data set [6] is Plasmodium falciparum. Nature of the data set: Resistance index, ratio of IC50 for multidrug-resistant Plasmodium falciparum K1 to IC50 for chloroquine-sensitive Plasmodium falciparum NF54. The format is functional. In short, it runs like this:
as §1

The nature of data set [7]: Metabolic stability in BALB/c mouse liver microsomes assessed as compound remaining at […] after 30 mins by HPLC-MS/MS analysis in presence of NADPH. The format is ADME. To be noted: read-out: Stability.
Data set [8] in a line: Metabolic stability in human liver microsomes assessed as compound remaining at […] after 30 mins by HPLC-MS/MS analysis in presence of NADPH. In kind it is ADME. The conditions noted are these: read-out: Stability. (Microsomes from liver hold many membrane-bound enzymes, among them those of drug oxidation.)
For data set [9], the system named is Plasmodium falciparum. The data set can be described thus: Resistance index, ratio of IC50 for multidrug-resistant Plasmodium falciparum K1 to IC50 for Plasmodium falciparum W2. In kind it is functional.
A short description of data set [10]: Inhibition of beta haematin formation at 1000 uM after 5 to 6 hrs by pyridine-ferrichrome method. The format is physicochemical. Summed up:
as §2

A word on the IC50: it is the concentration at which inhibition is half-maximal. Broadly, the logP is the decadic logarithm of the partition coefficient of the neutral form, usually between octanol and water. High values mean a more lipophilic compound, low ones a more hydrophilic compound.

Each structure is given as a SMILES string.

Consider `Clc1ccc2c(Nc3ccc4oc(N5CCN(c6ccccc6)CC5)nc4c3)ccnc2c1`, for which the IC50 in the data set on Plasmodium falciparum [1] turned out to be 274 nM; in the data set on CHO it was 28700 nM; in the data set on Plasmodium falciparum [2], 875 nM; in data set [5], 29600 nM. Moreover, the selectivity ratio in data set [3] is 105. The logP in [4] was 6.05. Moreover, the “Ratio IC50” value with Plasmodium falciparum [6] is listed as 3.19.
With `O=C1CCCN1CCCNc1nc2cc(Nc3ccnc4cc(Cl)ccc34)ccc2o1`, the IC50 turned out to be 1880 nM in the data set on Plasmodium falciparum [1], 29600 nM in the data set on CHO, 773 nM in the data set with Plasmodium falciparum [2] and 97500 nM in data set [5]. Moreover, the selectivity ratio in [3] is 15.8. Moreover, the logP in data set [4] was found to be 2.88. For the same compound, the “Ratio IC50” value in the data set on Plasmodium falciparum [6] came to 0.41.
For the compound `CCN(CC)CCNc1nc2cc(Nc3ccnc4cc(Cl)ccc34)ccc2o1`, the IC50 amounted to 11 nM in the data set on Plasmodium falciparum [1], 11500 nM with CHO, 42 nM with Plasmodium falciparum [2] and 244000 nM in data set [5]. In data set [3], the selectivity ratio came out at 1040. For the same compound, the remaining at 0.5 h in [7] turned out to be 74%; in data set [8], 78%. In addition, the “Ratio IC50” value in the data set on Plasmodium falciparum [6] came to 3.82.
Consider `Clc1ccc2c(Nc3ccc4oc(NCc5ccccn5)nc4c3)ccnc2c1`, for which the 50% inhibitory concentration (IC50) in the data set with Plasmodium falciparum [1] was 406 nM; with CHO it was above 240000 nM; with Plasmodium falciparum [2], 883 nM; in data set [5], 106000 nM. For the same compound, the “Ratio IC50” value in the data set with Plasmodium falciparum [6] is 2.17.
In the case of `COCCc1nc2cc(Nc3ccnc4cc(Cl)ccc34)ccc2o1`, the figures for the IC50 with Plasmodium falciparum [1] and in the data set on Plasmodium falciparum [2] were 1090 nM and 2110 nM, respectively. In data set [4], this compound came in with a logP of 3.11. In the data set with Plasmodium falciparum [6], the “Ratio IC50” value was 1.93.
On to `Clc1ccc2c(Nc3ccc(NCCN4CCCC4)nc3)ccnc2c1`, for which, in the data set on Plasmodium falciparum [9], the “Ratio IC50” value was 4.38.
Turning to `CCN(CC)c1nc2cc(Nc3ccnc4cc(Cl)ccc34)ccc2o1`, the IC50 in the data set with Plasmodium falciparum [1] came out at 512 nM; in the data set with CHO it was 229000 nM; with Plasmodium falciparum [2], 1380 nM; in [5] it was 50700 nM. Further, in [3], the selectivity ratio is 448. In addition, the logP in [4] is 4.78. In addition, the “Ratio IC50” value in the data set with Plasmodium falciparum [6] is 2.69.
On to `Clc1ccc2c(Nc3ccc4[nH]c(NCCN5CCCCC5)nc4c3)ccnc2c1`, for which, in the data set with Plasmodium falciparum [9], the “Ratio IC50” value is 0.02.
On to `CCN(CC)CCCNc1nc2cc(Nc3ccnc4cc(Cl)ccc34)ccc2o1`, for which the IC50 in the data set with Plasmodium falciparum [1] was 14 nM; in the data set with CHO, 6370 nM; in the data set with Plasmodium falciparum [2] it was 85 nM; in data set [5], 165000 nM. For the same compound, in data set [3], the selectivity ratio was determined as 455. Besides, the remaining at 0.5 h in data set [7] and in [8] was 70% throughout. This compound showed a lipophilicity (logP) in data set [4] of 4.12. Moreover, in the data set on Plasmodium falciparum [6], the “Ratio IC50” value is 6.07.
In the case of `CC[C@H]1CN2CCc3cc(OC)c(OC)cc3[C@@H]2C[C@@H]1C[C@H]1NCCc2cc(OC)c(OC)cc21` [EMETINE], in the data set with CHO, the IC50 was 104 nM.
As to `Clc1cccc(CNc2nc3cc(Nc4ccnc5cc(Cl)ccc45)ccc3o2)c1`, the IC50 was determined as 124 nM in the data set on Plasmodium falciparum [1], 25700 nM with CHO, 223 nM in the data set on Plasmodium falciparum [2] and 27100 nM in [5]. Moreover, in data set [3], the selectivity ratio was 207. Besides, the logP in data set [4] was 5.7. Further, in the data set with Plasmodium falciparum [6], the “Ratio IC50” value came out at 1.8.
In the case of `O=[N+]([O-])c1ccc2oc(N3CCN(c4ccccc4)CC3)nc2c1`, the half-inhibitory concentration (IC50) in the data set on Plasmodium falciparum [1] and in the data set on Plasmodium falciparum [2] was above 20000 nM in each case. Also, the “inhibition (INH)” value in [10] is given as “Not Active”.
Turning to `CCN(CC)CCNc1nc2cc(Nc3ccnc4cc(Cl)ccc34)ccc2[nH]1`, in the data set with Plasmodium falciparum [9], the “Ratio IC50” value was 4.14.
On to `CN(C)CCCNc1nc2cc(Nc3ccnc4cc(Cl)ccc34)ccc2o1`, for which the IC50 with Plasmodium falciparum [1] amounted to 19 nM; in the data set with CHO, 12600 nM; in the data set with Plasmodium falciparum [2] it was 149 nM; in data set [5], 174000 nM. For the same compound, the selectivity ratio in data set [3] is 665. Also, the results for the remaining at 0.5 h in data set [7] and in data set [8] were 44% and 78%, respectively. The lipophilicity (logP) in [4] worked out at 3.44. The “Ratio IC50” value with Plasmodium falciparum [6] was determined as 7.84.
Turning to `CN1CCN(Nc2nc3cc(Nc4ccnc5cc(Cl)ccc45)ccc3o2)CC1`, the IC50 with Plasmodium falciparum [1] was determined as 144 nM; in the data set with CHO, 122000 nM; in the data set with Plasmodium falciparum [2], 240 nM; in [5], 73300 nM. Also, the selectivity ratio in data set [3] was 849. The compound also returned a logP in [4] of 2.6. For the same compound, the “Ratio IC50” value with Plasmodium falciparum [6] came out at 1.67.
With `Clc1ccc2c(Nc3ccc4oc(NCCCN5CCOCC5)nc4c3)ccnc2c1`, the IC50 with Plasmodium falciparum [1] came out at 39 nM; in the data set on CHO, 13700 nM; with Plasmodium falciparum [2], 80 nM; in [5] it was 80100 nM. Besides, the selectivity ratio in [3] came out at 351. In addition, the remaining at 0.5 h in data set [7] came out at 26%; in data set [8], 27%. Also, the logP in data set [4] came out at 3.09. In addition, the “Ratio IC50” value in the data set on Plasmodium falciparum [6] is listed as 2.05.
Take `Clc1cccc(N2CCN(c3nc4cc(Nc5ccnc6cc(Cl)ccc56)ccc4o3)CC2)c1`: the IC50 is 202 nM in the data set on Plasmodium falciparum [1], 172000 nM in the data set on CHO, 412 nM in the data set with Plasmodium falciparum [2] and 24700 nM in data set [5]. The selectivity ratio in data set [3] is 852. In addition, the remaining at 0.5 h is above 99% in data set [7] and 36% in data set [8]. For the same compound, the logP in data set [4] is 6.57. The “Ratio IC50” value in the data set on Plasmodium falciparum [6] worked out at 2.04.
For the compound `CCN(CC)c1nc2cc([N+](=O)[O-])ccc2o1`, the IC50 in the data set with Plasmodium falciparum [1] and in the data set with Plasmodium falciparum [2] was above 20000 nM in each case. Moreover, the “inhibition (INH)” value in data set [10] is “Not Active”.
As to `CN1CCN(c2nc3cc(Nc4ccnc5cc(Cl)ccc45)ccc3o2)CC1`, the IC50 in the data set on Plasmodium falciparum [1] was 51 nM; in the data set on CHO it was above 240000 nM; with Plasmodium falciparum [2], 99 nM; in [5] it was 71700 nM. Moreover, the remaining at 0.5 h stood at 18% in data set [7] and 61% in [8]. This compound also showed a logP in data set [4] of 3.9. Besides, the “Ratio IC50” value in the data set with Plasmodium falciparum [6] came out at 1.94.
In the case of `Clc1ccc2c(Nc3ccc(NCCN4CCOCC4)nc3)ccnc2c1`, the “Ratio IC50” value in the data set on Plasmodium falciparum [9] came to 1.78.
Consider `Clc1ccc2c(Nc3ccc4oc(NCc5cccnc5)nc4c3)ccnc2c1`, for which the IC50 in the data set on Plasmodium falciparum [1] was 309 nM; in the data set with CHO, 164000 nM; in the data set on Plasmodium falciparum [2], 704 nM; in data set [5] it was 100000 nM. In addition, the selectivity ratio in [3] was determined as 532. Moreover, in data set [4], the logP turned out to be 4.68. Moreover, in the data set with Plasmodium falciparum [6], the “Ratio IC50” value is 2.28.
Regarding `Clc1ccc2c(Nc3ccc4oc(NCCc5ccccn5)nc4c3)ccnc2c1`, the concentration for half-maximal inhibition (IC50) is 402 nM in the data set on Plasmodium falciparum [1], above 240000 nM in the data set on CHO, 851 nM with Plasmodium falciparum [2] and 63000 nM in [5]. The compound also had a logP in [4] of 4.42. The “Ratio IC50” value in the data set with Plasmodium falciparum [6] is 2.12.
Regarding `Clc1ccc2c(Nc3ccc4oc(NCc5ccncc5)nc4c3)ccnc2c1`, the half-inhibitory concentration (IC50) in the data set with Plasmodium falciparum [1] was 630 nM; with CHO, above 240000 nM; in the data set on Plasmodium falciparum [2], 1550 nM; in data set [5], 93000 nM. The compound also came in with a logP in [4] of 4.55. In the data set with Plasmodium falciparum [6], the “Ratio IC50” value is on record as 2.47.
For the compound `Clc1ccc2c(Nc3ccc4sc(NCCN5CCCC5)nc4c3)ccnc2c1`, the “Ratio IC50” value with Plasmodium falciparum [9] amounted to 1.17.
With `Clc1ccc2c(Nc3ccc4oc(NCCN5CCOCC5)nc4c3)ccnc2c1`, the IC50 came to 108 nM in the data set on Plasmodium falciparum [1], 124000 nM in the data set on CHO, 198 nM in the data set on Plasmodium falciparum [2] and 80000 nM in data set [5]. Moreover, the selectivity ratio in [3] was 1150. The “Ratio IC50” value with Plasmodium falciparum [6] is 1.83.
Consider `CN(C)Cc1nc2cc(Nc3ccnc4cc(Cl)ccc34)ccc2o1`, for which the IC50 in the data set on Plasmodium falciparum [1] came out at 213 nM; in the data set with Plasmodium falciparum [2], 411 nM. Moreover, the “Ratio IC50” value with Plasmodium falciparum [6] turned out to be 1.93.

The values above are taken from ChEMBL document CHEMBL3603782, “Antimalarial benzoheterocyclic 4-aminoquinolines: Structure-activity relationship, in vivo evaluation, mechanistic and bioactivation studies” (Bioorg Med Chem, 2015).
